Measurements taken from ChEMBL document CHEMBL1158781, “Indole alkaloids and other constituents of Rauwolfia serpentina” (J Nat Prod, 2005).
The source made the active and inactive calls. The rule behind the calls is not given here.

Columns and labels:
[1] = molecular target: T1, DNA topoisomerase 1 (Homo sapiens) (UniProt P11387); test: (§1) Inhibition of human recombinant DNA topoisomerase1
T1 sequence (whole entry): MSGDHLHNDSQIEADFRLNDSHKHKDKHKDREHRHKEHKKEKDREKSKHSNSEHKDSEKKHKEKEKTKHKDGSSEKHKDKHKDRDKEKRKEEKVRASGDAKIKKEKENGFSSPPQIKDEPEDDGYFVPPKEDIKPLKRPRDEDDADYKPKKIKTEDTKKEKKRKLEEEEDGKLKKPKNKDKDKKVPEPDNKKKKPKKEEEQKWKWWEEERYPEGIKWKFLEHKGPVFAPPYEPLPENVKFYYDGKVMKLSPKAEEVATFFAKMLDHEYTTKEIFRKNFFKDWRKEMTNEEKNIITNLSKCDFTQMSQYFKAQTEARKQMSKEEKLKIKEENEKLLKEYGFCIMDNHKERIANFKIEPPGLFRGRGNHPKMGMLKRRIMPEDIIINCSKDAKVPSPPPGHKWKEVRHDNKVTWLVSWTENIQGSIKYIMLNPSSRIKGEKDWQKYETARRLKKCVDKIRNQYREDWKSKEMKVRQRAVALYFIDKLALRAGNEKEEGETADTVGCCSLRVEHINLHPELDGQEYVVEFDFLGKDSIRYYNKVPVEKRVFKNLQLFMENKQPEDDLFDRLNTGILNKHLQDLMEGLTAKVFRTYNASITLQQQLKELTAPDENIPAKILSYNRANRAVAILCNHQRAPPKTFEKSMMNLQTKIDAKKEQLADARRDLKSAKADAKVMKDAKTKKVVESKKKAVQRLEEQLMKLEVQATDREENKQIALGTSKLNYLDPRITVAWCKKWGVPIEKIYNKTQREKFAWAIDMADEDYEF
Outline: (§2)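 Recombinant human topo I (2 units) relaxing pBR322 DNA (0.25 µg). Buffer: 10 mM Tris-HCl pH 7.9, 1 mM EDTA, 150 mM NaCl, 0.1% BSA, 0.1 mM spermidine, 5% glycerol. Inhibitor added in 10% DMSO; 30 min at 37 °C. Sarkosyl stop, 1% agarose/TAE gel, EtBr stain, relaxed DNA seen under UV.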

[2] = tested on: HL-60; test: Cytotoxicity against human HL60 cells by MTT assay; type: functional, cell-based
Outline: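 HL-60 human promyelocytic leukemia cells grown in RPMI 1640 with 10% FBS, penicillin and streptomycin at 37 °C under 5% CO2. Cells plated at 3 × 10^5 per well with a range of alkaloid concentrations. Compounds supplied as 10 mM PBS stocks and diluted into growth medium just before use. Survival read out by MTT.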

[3] = species: Homo sapiens; test: (§3) Inhibition of human recombinant DNA topoisomerase-2
Outline: (§4)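 Recombinant human topo II (2 units) relaxing supercoiled pUC19 DNA (0.25 µg). Inhibitor added in 10% DMSO; 30 min at 37 °C. Stopped with sarkosyl loading buffer, run on 1% agarose in TAE, EtBr stain, conversion to relaxed form scored under UV.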

[4] = as §3; outline: as §4
[5] = molecular target: T2, DNA topoisomerase 1 (Homo sapiens, UniProt P11387); test: as §1; outline: as §2
T2 sequence (P11387 whole entry): T1 sequence (whole entry)

Activity [1]	Activity [3]	IC50 [4] [µM]	IC50 [5] [µM]	SMILES	Activity [2]	IC50 [2] [µM]
inactive	inactive	–	–	COC(=O)[C@H]1[C@H]2C[C@@H]3c4[nH]c5ccccc5c4CCN3C[C@H]2CC(O)[C@@H]1O (stereo partly specified)	inactive	–
inactive	inactive	–	–	COC(=O)[C@H]1[C@H]2C[C@@H]3c4[nH]c5ccccc5c4CCN3C[C@H]2CC[C@@H]1O	inactive	–
–	–	40	> 1000	COc1cc([C@@H]2c3cc4c(cc3[C@@H](O[C@@H]3O[C@@H]5CO[C@@H](C)O[C@H]5[C@H](O)[C@H]3O)[C@H]3COC(=O)[C@H]23)OCO4)cc(OC)c1O [ETOPOSIDE]	–	150
–	–	175	40	O=C(O)[C@H]1[C@H]2C[C@@H]3c4[nH]c5ccccc5c4CCN3C[C@H]2CC[C@@H]1O [ISORAUHIMBINIC ACID]	–	125
–	–	20	160	COC(=O)[C@H]1[C@H]2C[C@@H]3c4[nH]c5cc(OC)ccc5c4CCN3C[C@H]2C[C@@H](OC(=O)c2cc(OC)c(OC)c(OC)c2)[C@@H]1OC [RESERPINE]	–	67
inactive	inactive	125	30	COC(=O)[C@@H]1[C@H]2C[C@H]3c4[nH]c5ccccc5c4CCN3C[C@@H]2CC[C@@H]1O [YOHIMBINE]	inactive	84

SMILES	Activity [1]	Activity [3]	IC50 [4] [µM]	IC50 [5] [µM]	Activity [2]	IC50 [2] [µM]
COC(=O)[C@H]1[C@H]2C[C@@H]3c4[nH]c5cc(OC)ccc5c4CCN3C[C@H]2C[C@@H](OC(=O)/C=C/c2cc(OC)c(OC)c(OC)c2)[C@@H]1OC	inactive	inactive	–	–	inactive	–
CC[C@@]1(O)C(=O)OCc2c1cc1n(c2=O)Cc2cc3ccccc3nc2-1 [CAMPTOTHECIN]	–	–	> 1000	–	–	130
